This is an account of results in ChEMBL document CHEMBL1158036, “Steroidal saponins from Solanum nigrum” (J Nat Prod, 2006).

The test system of one assay is HepG2. As to the kind of experiment: (§1) Cytotoxicity against human Hep G2 after 48 hrs by MTT assay. The assay is classed as functional. Put shortly: (§2)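 Cells grown in RPMI 1640 with 10% FBS, trypsinized at 70% confluence; 1.0 × 10^4 cells per well cultured 24 h before treatment. Compounds at 100-3.125 µM, vehicle 0.1% DMSO, 48 h exposure; MTT read at 570 nm. IC50 where 100 × (C − T)/(C − B) = 50, derived by LOGIT method; mean ± SD of three independent experiments.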
In general terms: Tetrazolium dyes change colour on reduction, which living cells bring about.

The subject of another assay is MCF7. As to the kind of experiment: Cytotoxicity against human MCF7 after 48 hrs by MTT assay. The format is functional, cell-based. Particulars: for IC50: MCF7, 48 h. The gist of the method:
as §2

The next assay concerns NCI-H460. Briefly: Cytotoxicity against human NCI-H460 after 48 hrs by MTT assay. The assay is classed as functional, cell-based. Particulars: for IC50: NCI-H460, 48 h. The gist of the method: as §2
In a further assay the test system is SF-268. Briefly: Cytotoxicity against human SF-268 after 48 hrs by MTT assay. The assay is classed as functional, cell-based. The conditions noted are these: for IC50: SF-268, 48 h. The gist of the method:
as §2

The nature of assay [1]: as §1. The assay is classed as functional. The conditions noted are these: HepG2, 48 h. The gist of the method: as §2

Take `C[C@@H]1C[C@H](O)[C@@]2(OC1=O)O[C@H]1C[C@H]3[C@@H]4CC[C@H]5C[C@@H](O[C@@H]6O[C@H](CO)[C@H](O[C@@H]7O[C@H](CO)[C@@H](O)[C@H](O[C@@H]8OC[C@@H](O)[C@H](O)[C@H]8O)[C@H]7O[C@@H]7OC[C@H](O)[C@H](O)[C@H]7O)[C@H](O)[C@H]6O[C@@H]6O[C@@H](C)[C@H](O)[C@@H](O)[C@H]6O)CC[C@]5(C)[C@H]4CC[C@]3(C)[C@H]1[C@@H]2C`: the Activity entry with HepG2, in the assay on MCF7, in the assay on NCI-H460 and with SF-268 was “Not toxic” each time.

As for `C[C@H]1CO[C@@]2(O[C@H]3C[C@H]4[C@@H]5CC[C@H]6C[C@@H](O[C@@H]7O[C@H](CO)[C@H](O[C@@H]8O[C@H](CO)[C@@H](O)[C@H](O[C@@H]9OC[C@@H](O)[C@H](O)[C@H]9O)[C@H]8O[C@@H]8O[C@H](CO)[C@@H](O)[C@H](O)[C@H]8O)[C@H](O)[C@H]7O)CC[C@]6(C)[C@H]5CC[C@]4(C)[C@H]3[C@@H]2C)[C@@H](O[C@@H]2O[C@H](CO)[C@@H](O)[C@H](O)[C@H]2O)C1`, the Activity entry with HepG2, in the assay with MCF7, in the assay on NCI-H460 and in the assay with SF-268 was “Not toxic” each time.

As to `C[C@@H]1C[C@H](O)[C@@]2(OC1=O)O[C@H]1[C@H](O)[C@H]3[C@@H]4CC[C@H]5C[C@@H](O[C@@H]6O[C@H](CO)[C@H](O[C@@H]7O[C@H](CO)[C@@H](O)[C@H](O[C@@H]8O[C@H](CO)[C@@H](O)[C@H](O)[C@H]8O)[C@H]7O[C@@H]7O[C@H](CO)[C@@H](O)[C@H](O)[C@H]7O)[C@H](O)[C@H]6O)CC[C@]5(C)[C@H]4CC[C@]3(C)[C@H]1[C@@H]2C`, the Activity entry with HepG2, in the assay on MCF7, in the assay on NCI-H460 and in the assay with SF-268 was “Not toxic” each time.

For orientation: IC50 means the midpoint of a concentration-inhibition curve. For the compound `C[C@@H]1CC[C@@]2(OC1)O[C@H]1C[C@H]3[C@@H]4CC[C@H]5C[C@@H](O[C@@H]6O[C@H](CO)[C@H](O[C@@H]7O[C@H](CO)[C@@H](O)[C@H](O[C@@H]8OC[C@@H](O)[C@H](O)[C@H]8O)[C@H]7O[C@@H]7O[C@H](CO)[C@@H](O)[C@H](O)[C@H]7O)[C@H](O)[C@H]6O)CC[C@]5(C)[C@H]4CC[C@]3(C)[C@H]1[C@@H]2C` [DEGALACTOTIGONIN], the IC50 came out at 0.25 µM in assay [1], 1.57 µM with MCF7, 4.49 µM in the assay with NCI-H460 and 3.19 µM in the assay with SF-268.

With `C[C@@H]1C[C@H](O)[C@@]2(OC1=O)O[C@H]1[C@H](O)[C@H]3[C@@H]4CC[C@H]5C[C@@H](O[C@@H]6O[C@H](CO)[C@H](O[C@@H]7O[C@H](CO)[C@@H](O)[C@H](O[C@@H]8OC[C@@H](O)[C@H](O)[C@H]8O)[C@H]7O[C@@H]7OC[C@H](O)[C@H](O)[C@H]7O)[C@H](O)[C@H]6O[C@@H]6O[C@@H](C)[C@H](O)[C@@H](O)[C@H]6O)CC[C@]5(C)[C@H]4CC[C@]3(C)[C@H]1[C@@H]2C`, the Activity entry in the assay with HepG2, with MCF7, in the assay with NCI-H460 and in the assay with SF-268 was “Not toxic” each time.

On to `C[C@@H]1CC[C@@]2(OC1)O[C@H]1[C@H](O)[C@H]3[C@@H]4CC[C@H]5C[C@@H](O[C@@H]6O[C@H](CO)[C@H](O[C@@H]7O[C@H](CO)[C@@H](O)[C@H](O[C@@H]8OC[C@@H](O)[C@H](O)[C@H]8O)[C@H]7O[C@@H]7O[C@H](CO)[C@@H](O)[C@H](O)[C@H]7O)[C@H](O)[C@H]6O)CC[C@]5(C)[C@H]4CC[C@]3(C)[C@H]1[C@@H]2C`, for which the Activity result with HepG2, in the assay with MCF7, in the assay with NCI-H460 and in the assay with SF-268 was “Not toxic” each time.

Regarding `CC[C@@]1(O)C(=O)OCc2c1cc1n(c2=O)Cc2cc3cc(O)ccc3nc2-1` [HYDROXYCAMPTOTHECIN], the IC50 stood at 6.49 µM in assay [1], 19.1 µM with MCF7, 38.6 µM in the assay on NCI-H460 and 29.9 µM with SF-268.

`C[C@@H]1CC[C@@]2(OC1)O[C@H]1C[C@H]3[C@@H]4CC=C5C[C@@H](O[C@@H]6O[C@H](CO)[C@@H](O[C@@H]7O[C@@H](C)[C@H](O)[C@@H](O)[C@H]7O[C@@H]7O[C@H](CO)[C@@H](O)[C@H](O)[C@H]7O)[C@H](O)[C@H]6O[C@@H]6O[C@@H](C)[C@H](O)[C@@H](O)[C@H]6O)CC[C@]5(C)[C@H]4CC[C@]3(C)[C@@]1(O)[C@@H]2C`: the Activity entry in the assay with HepG2, with MCF7, with NCI-H460 and with SF-268 was “Not toxic” each time.
